Data published in ChEMBL document CHEMBL4325870, “Synthesis and biological evaluation of 3-aryl-quinolin derivatives as anti-breast cancer agents targeting ERα and VEGFR-2” (Eur J Med Chem, 2019).
The source made the active and inactive calls. The calls are words filed in the database; no cut-off is given here.

How the values were obtained:
[1] = molecular target: Vascular endothelial growth factor receptor 2 (Homo sapiens, UniProt P35968)
[2] = system: HUVEC; test: Antiproliferative activity against HUVEC after 48 hrs by MTT assay; assay type: functional, cell-based; conditions: Homo sapiens
Method in brief: (§1)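 Cells kept in RPMI1640 with 10% FBS and penicillin/streptomycin at 37 °C, 5% CO2. Seeded at 1 x 10^5/mL, grown 24 h, then exposed to compound-containing medium for 48 h; controls received 1% DMSO medium. MTT (5 mg/mL) added for 4 h in the dark, formazan dissolved in DMSO, absorbance read. Value is concentration giving 50% growth inhibition.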

[3] = system: MCF7; test: Antiproliferative activity against human MCF7 cells after 48 hrs by MTT assay; assay type: functional, cell-based; conditions: MCF7, 48 h
Method in brief: as §1

[4] = system: Ishikawa; test: Antiproliferative activity against human Ishikawa cells after 48 hrs by MTT assay; assay type: functional
Method in brief: as §1

[5] = system: Ishikawa; test: Stimulation of cell proliferation in human Ishikawa cells at 1 to 10 uM after 48 hrs by MTT assay; assay type: ADME, cell-based
Method in brief: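 Ishikawa endometrial cells in RPMI1640 with 10% FBS, seeded at 1 x 10^5/mL, exposed 48 h to compound at 1 μM or 10 μM, then read by MTT assay (5 mg/mL MTT, 4 h, dark, DMSO solubilisation, absorbance).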

[6] = system: MCF7; test: Effect on progesterone receptor mRNA expression in non-stimulated human MCF7 cells at 1 uM by SYBR green dye based RT-PCR analysis; assay type: ADME, cell-based; conditions: mcf7, 1 µM
Method in brief: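 Real-time PCR on MCF-7 cells given compound at 1 μM alone, without estradiol. Amplification: 95 °C 2 min, then 40 cycles of 95 °C 10 s, 60 °C 30 s, 95 °C 10 s. PgR mRNA normalised to GAPDH by the ΔΔCT method; mean ± SD, n=3.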

[7] = system: MCF7; test: Antimigratory activity in human MCF7 cells assessed as inhibition of wound healing at 1.25 uM after 8 to 48 hrs by phase contrast microscopic analysis; assay type: functional, cell-based
Method in brief: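 Wound-healing assay: MCF-7 monolayers grown to full confluence in 24-well plates, scratched with a tip, washed twice with PBS, then given serum-free 1640 medium with or without compound at 1.25 μM. Wound closure photographed by phase-contrast microscopy (100×) at 8, 16, 24/48 h; migration rate quantified from images.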

[8] = molecular target: T1, Estrogen receptor (Homo sapiens, UniProt P03372); test: Displacement of fluorescent estrogen ligand from recombinant human full length untagged ERalpha expressed in Spodoptera frugiperda insect cells measured after 2 hrs by fluorescence polarization assay
T1 sequence (P03372 whole entry): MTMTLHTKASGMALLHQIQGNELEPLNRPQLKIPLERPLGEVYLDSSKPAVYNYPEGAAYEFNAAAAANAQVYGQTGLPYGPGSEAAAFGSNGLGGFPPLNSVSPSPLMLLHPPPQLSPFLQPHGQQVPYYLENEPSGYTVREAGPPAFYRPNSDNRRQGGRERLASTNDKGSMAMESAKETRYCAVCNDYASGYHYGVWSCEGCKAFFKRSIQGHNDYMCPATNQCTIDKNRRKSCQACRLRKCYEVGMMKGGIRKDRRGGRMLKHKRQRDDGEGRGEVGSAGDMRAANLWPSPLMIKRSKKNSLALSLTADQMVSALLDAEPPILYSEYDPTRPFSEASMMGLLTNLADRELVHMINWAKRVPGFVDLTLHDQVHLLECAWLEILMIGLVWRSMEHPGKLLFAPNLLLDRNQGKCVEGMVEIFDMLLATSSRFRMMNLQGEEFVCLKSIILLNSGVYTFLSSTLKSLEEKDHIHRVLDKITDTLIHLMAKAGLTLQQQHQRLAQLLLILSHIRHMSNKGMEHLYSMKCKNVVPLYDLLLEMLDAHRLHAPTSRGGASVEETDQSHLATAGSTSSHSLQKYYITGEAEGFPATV

[9] = system: MCF7; test: Cell cycle arrest in human MCF7 cells assessed as accumulation at G1 phase at 1.25 uM after 12 hrs by propidium iodide staining based flow cytometry (reference value: 46.25%); assay type: functional
Method in brief: (§2)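 MCF-7 cells exposed to 1.25 μM compound or DMSO vehicle for 12 h and 24 h. Cells washed in ice-cold PBS, pelleted, fixed in ice-cold 70% ethanol, RNase-treated (0.1 mg/mL), stained with propidium iodide, and analysed by flow cytometry for G1, S and G2 phase distribution.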

[10] = system: MCF7; test: Cell cycle arrest in human MCF7 cells assessed as accumulation at S phase at 1.25 uM after 12 hrs by propidium iodide staining based flow cytometry (reference value: 18.93%); assay type: functional
Method in brief: as §2

[11] = system: MCF7; test: Cell cycle arrest in human MCF7 cells assessed as accumulation at G2 phase at 1.25 uM after 12 hrs by propidium iodide staining based flow cytometry (reference value: 31.48%); assay type: functional
Method in brief: as §2

[12] = system: MCF7; test: Cell cycle arrest in human MCF7 cells assessed as accumulation at G1 phase at 1.25 uM after 24 hrs by propidium iodide staining based flow cytometry (reference value: 46.25%); assay type: functional
Method in brief: as §2

[13] = system: MCF7; test: Cell cycle arrest in human MCF7 cells assessed as accumulation at S phase at 1.25 uM after 24 hrs by propidium iodide staining based flow cytometry (reference value: 18.93%); assay type: functional
Method in brief: as §2

[14] = system: MCF7; test: Cell cycle arrest in human MCF7 cells assessed as accumulation at G2 phase at 1.25 uM after 24 hrs by propidium iodide staining based flow cytometry (reference value: 31.48%); assay type: functional
Method in brief: as §2

Chain of Vascular endothelial growth factor receptor 2 (P35968 whole entry): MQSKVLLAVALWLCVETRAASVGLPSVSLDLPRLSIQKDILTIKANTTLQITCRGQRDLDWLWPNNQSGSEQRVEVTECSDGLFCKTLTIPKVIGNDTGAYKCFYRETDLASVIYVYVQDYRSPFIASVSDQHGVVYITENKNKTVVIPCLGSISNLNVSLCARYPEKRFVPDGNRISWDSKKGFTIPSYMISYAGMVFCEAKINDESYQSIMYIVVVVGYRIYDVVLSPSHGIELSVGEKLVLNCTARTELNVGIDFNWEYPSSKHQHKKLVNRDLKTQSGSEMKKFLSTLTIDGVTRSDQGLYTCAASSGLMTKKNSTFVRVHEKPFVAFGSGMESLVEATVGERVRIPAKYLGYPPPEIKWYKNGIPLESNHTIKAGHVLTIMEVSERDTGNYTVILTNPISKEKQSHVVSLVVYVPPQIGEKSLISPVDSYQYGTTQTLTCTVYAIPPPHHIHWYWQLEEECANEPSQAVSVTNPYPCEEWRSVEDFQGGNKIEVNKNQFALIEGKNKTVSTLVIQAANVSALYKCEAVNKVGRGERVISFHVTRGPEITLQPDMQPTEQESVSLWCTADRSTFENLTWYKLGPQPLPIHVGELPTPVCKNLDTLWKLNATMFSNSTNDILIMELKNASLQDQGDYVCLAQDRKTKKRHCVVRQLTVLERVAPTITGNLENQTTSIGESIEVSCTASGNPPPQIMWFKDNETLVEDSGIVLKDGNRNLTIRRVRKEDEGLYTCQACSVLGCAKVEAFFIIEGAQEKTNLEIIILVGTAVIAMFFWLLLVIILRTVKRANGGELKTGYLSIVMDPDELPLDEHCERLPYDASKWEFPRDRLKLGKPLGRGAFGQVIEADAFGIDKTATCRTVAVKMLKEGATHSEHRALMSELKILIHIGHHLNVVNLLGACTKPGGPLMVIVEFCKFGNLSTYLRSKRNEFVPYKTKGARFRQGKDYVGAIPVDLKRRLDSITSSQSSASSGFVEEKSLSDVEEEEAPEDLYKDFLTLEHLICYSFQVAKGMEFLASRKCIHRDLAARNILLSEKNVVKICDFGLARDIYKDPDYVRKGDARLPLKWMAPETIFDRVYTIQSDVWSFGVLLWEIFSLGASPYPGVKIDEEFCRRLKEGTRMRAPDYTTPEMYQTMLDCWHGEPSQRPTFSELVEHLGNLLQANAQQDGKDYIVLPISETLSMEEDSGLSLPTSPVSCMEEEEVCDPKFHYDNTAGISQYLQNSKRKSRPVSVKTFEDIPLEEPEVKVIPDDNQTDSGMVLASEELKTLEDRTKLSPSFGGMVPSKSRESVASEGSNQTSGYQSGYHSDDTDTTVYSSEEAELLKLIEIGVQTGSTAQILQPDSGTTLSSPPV

| IC50 [1] | IC50 [3] | SMILES | IC50 [2] | Activity [4] | also measured |
| --- | --- | --- | --- | --- | --- |
| 0.125 µM | 6.6 µM | COc1ccc(-c2cc3ccc(OC)cc3nc2Nc2ccc(NC(=O)CN3CCCC3)cc2)cc1 | 8.6 µM | 8.2 µM | – |
| 0.11 µM | > 50 µM | COc1ccc(-c2cc3ccc(OC)cc3nc2Nc2ccc(NC(=O)CN3CCOCC3)cc2)cc1 | 9.1 µM | >50 µM | – |
| 0.079 µM | 47.9 µM | COc1ccc(-c2cc3ccc(OC)cc3nc2Nc2ccc(NC(=O)CN3CCCCC3)cc2)cc1 | 23.5 µM | >50 µM | – |
| 0.08 µM | > 50 µM | COc1ccc(-c2cc3cc(OC)ccc3nc2Nc2ccc(NC(=O)CN3CCCCC3)cc2)cc1 | > 50 µM | >50 µM | – |
| 0.117 µM | > 50 µM | COc1ccc(-c2cc3cc(OC)ccc3nc2Nc2ccc(NC(=O)CN3CCOCC3)cc2)cc1 | > 50 µM | >50 µM | – |
| 0.086 µM | 1.8 µM | COc1ccc(-c2cc3cc(OC)ccc3nc2Nc2ccc(NC(=O)CN3CCN(C)CC3)cc2)cc1 | 7.4 µM | 1.8 µM | IC50 [8]: 1.78 µM; Activity [5]: Non-Toxic; Activity [6]: Non-Toxic; Activity [9]: 51.18%; Activity [10]: 18.78%; Activity [11]: 28.82%; Activity [12]: 54.63%; Activity [13]: 22.39%; Activity [14]: 20.43% |
| 0.131 µM | 7.29 µM | COc1ccc(-c2cc3cc(OC)ccc3nc2Nc2ccc(NC(=O)CN3CCCC3)cc2)cc1 | 13.1 µM | 10.3 µM | – |
| 0.104 µM | 2.8 µM | COc1ccc(-c2cc3ccc(OC)cc3nc2Nc2ccc(NC(=O)CN3CCN(C)CC3)cc2)cc1 | 7.4 µM | 3.8 µM | IC50 [8]: 2.33 µM; Activity [5]: Non-Toxic |

The next lines start with the molecule.

| SMILES | IC50 [1] | IC50 [3] | IC50 [2] | Activity [4] | also measured |
| --- | --- | --- | --- | --- | --- |
| COc1ccc(-c2cc3cc(OC)ccc3nc2Nc2ccc(NC(=O)CN(C)C)cc2)cc1 | 0.109 µM | 39.5 µM | 22.2 µM | >50 µM | – |
| CC/C(=C(\c1ccccc1)c1ccc(OCCN(C)C)cc1)c1ccccc1 [TAMOXIFEN] | – | 16.7 µM | – | >50 µM | Activity [5]: Toxic; Activity [6]: Non-Toxic |
| CCN(CC)CCNC(=O)c1c(C)[nH]c(/C=C2\C(=O)Nc3ccc(F)cc32)c1C [SUNITINIB] | – | – | 3.2 µM | 14.3 µM | inhibition [7]: Active |
| O=C(c1ccc(OCCN2CCCCC2)cc1)c1c(-c2ccc(O)cc2)sc2cc(O)ccc12 [RALOXIFENE] | – | 12.5 µM | – | >50 µM | Activity [5]: Toxic |
| CCN(CC)CC(=O)Nc1ccc(Nc2nc3cc(OC)ccc3cc2-c2ccc(OC)cc2)cc1 | 0.101 µM | 17.3 µM | 14 µM | 21.4 µM | – |
| COc1ccc(-c2cc3ccc(OC)cc3nc2Nc2ccc(NC(=O)CN(C)C)cc2)cc1 | 0.114 µM | 9.6 µM | 9.2 µM | 8.4 µM | – |
| CCN(CC)CC(=O)Nc1ccc(Nc2nc3ccc(OC)cc3cc2-c2ccc(OC)cc2)cc1 | 0.081 µM | > 50 µM | 45.6 µM | >50 µM | – |
